Reference: ChEMBL document CHEMBL1126036, “Quinolone antibacterial agents. Synthesis and structure-activity relationships of a series of amino acid prodrugs of racemic and chiral 7-(3-amino-1-pyrrolidinyl)quinolones. Highly soluble quinolone prodrugs with in vivo pseudomonas activity” (J Med Chem, 1992)

Assays:
Staphylococcus aureus [1] = assay: In vitro antibacterial activity against gram positive Staphylococcus aureus H-228.; type: functional
Streptococcus pneumoniae [2] = assay: In vitro antibacterial activity against gram positive Streptococcus pneumoniae SV-1.; type: functional
Staphylococcus aureus [3] = assay: In vitro antibacterial activity against gram positive Staphylococcus aureus UC76.; type: functional
Escherichia coli [4] = assay: In vitro antibacterial activity against gram negative Escherichia coli Vogel.; type: functional
Enterococcus faecalis = assay: In vitro antibacterial activity against gram positive Enterococcus faecalis MGH-2.; type: functional
Pseudomonas aeruginosa = assay: In vitro antibacterial activity against gram negative Pseudomonas aeruginosa UI-18.; type: functional
Streptococcus pyogenes = assay: In vitro antibacterial activity against gram positive Streptococcus pyogenes C-203.; type: functional
Providencia rettgeri = assay: In vitro antibacterial activity against gram negative Providencia rettgeri M-1771.; type: functional
Enterobacter cloacae = assay: In vitro antibacterial activity against gram negative Enterobacter cloacae MA 2646.; type: functional
Klebsiella pneumoniae = assay: In vitro antibacterial activity against gram negative Klebsiella pneumoniae MGH-2.; type: functional
Escherichia coli [5] = assay: In vivo potency against acute systemic infection in mouse caused by Escherichia coli Vogel on oral administration by gavage.; type: functional; details: read-out: PD50
In short: (§1)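 Acute systemic mouse infection. A single oral dose was given by gavage at the time of challenge. Potency is reported as the median protective dose (PD50, mg/kg), determined by earlier published methods.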

[6] = biological target: DNA gyrase (Escherichia coli) (UniProt P0AES6+P0AES4); assay: In vitro concentration inhibiting DNA gyrase induced cleavage in Escherichia coli H560.; type: functional
In short: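 DNA gyrase test run as described in earlier work. The value is the drug concentration (µg/mL) needed to cause DNA cleavage.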

[7] = Aqueous solubility; type: physicochemical; details: water (aqueous); read-out: S
In short: (§2)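 Solubility was measured either from HPLC peak areas at equilibrium or by a conventional weight-per-volume method. All solutions were held for 24 h before measurement.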

Streptococcus pneumoniae [8] = assay: In vivo potency against acute systemic infection in mouse caused by Streptococcus pneumoniae SV-1 on oral administration by gavage.; type: functional; details: read-out: PD50; in short: as §1
Streptococcus pneumoniae [9] = assay: In vivo potency against acute systemic infection in mouse caused by Streptococcus pneumoniae SV-1 on subcutaneous injection.; type: functional; details: sc, read-out: PD50
In short: (§3)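 Acute systemic mouse infection. A single subcutaneous dose was injected at the time of challenge. Potency is reported as the median protective dose (PD50, mg/kg), determined by earlier published methods.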

Mus musculus [10] = assay: In vivo potency against acute systemic infection in mouse caused by Streptococcus pyogenes C-203 on oral administration by gavage; type: functional; details: read-out: PD50; in short: as §1
[11] = Solubility (in 0.1 N HCl); type: physicochemical; details: read-out: S; in short: as §2
Escherichia coli [12] = assay: In vivo potency against acute systemic infection in mouse caused by Escherichia coli vogel on subcutaneous injection.; type: functional; details: sc, read-out: PD50; in short: as §3
[13] = Solubility (at pH 7.4); type: physicochemical; details: buffer, read-out: S; in short: as §2
Mus musculus [14] = assay: In vivo potency against acute systemic infection in mouse caused by Streptococcus pyogenes C-203 on subcutaneous injection; type: functional; details: sc, read-out: PD50; in short: as §3
[15] = Solubility (at pH 4); type: physicochemical; details: buffer, read-out: S; in short: as §2

| SMILES | MIC (Staphylococcus aureus [1]) | MIC (Streptococcus pneumoniae [2]) | MIC (Staphylococcus aureus [3]) | MIC (Escherichia coli [4]) | MIC (Enterococcus faecalis) | MIC (Pseudomonas aeruginosa) | MIC (Streptococcus pyogenes) | MIC (Providencia rettgeri) | MIC (Enterobacter cloacae) | MIC (Klebsiella pneumoniae) | ED50 (Escherichia coli [5]) | Cleavage [6] | solubility [7] | ED50 (Streptococcus pneumoniae [8]) | ED50 (Streptococcus pneumoniae [9]) | solubility [11] | ED50 (Escherichia coli [12]) | solubility [13] | solubility [15] | further results |
| --- | --- | --- | --- | --- | --- | --- | --- | --- | --- | --- | --- | --- | --- | --- | --- | --- | --- | --- | --- | --- |
| Cl.NCCCC[C@H](N)C(=O)NC1CCN(c2c(F)cc3c(=O)c(C(=O)O)cn(C4CC4)c3c2F)C1.O (stereo not given in full) | 0.4 µg/mL | 6.3 µg/mL | 0.2 µg/mL | 6.3 µg/mL | 6.3 µg/mL | 12.5 µg/mL | 6.3 µg/mL | 12.5 µg/mL | 3.1 µg/mL | 12.5 µg/mL |  |  |  |  |  |  |  |  |  |  |
| C[C@H](N)C(=O)N[C@@H]1CCN(c2nc3c(cc2F)c(=O)c(C(=O)O)cn3C2CC2)C1.Cl.O | 3.1 µg/mL | 1.6 µg/mL | 0.8 µg/mL | 1.6 µg/mL | 3.1 µg/mL | 6.3 µg/mL | 0.8 µg/mL | 3.1 µg/mL | 0.8 µg/mL | 3.1 µg/mL | 2 mg/kg | 1 µg/mL | > 200 mg/mL | 40 mg/kg | 28 mg/kg | > 200 mg/mL | 0.5 mg/kg | 0.07 mg/mL | > 200 mg/mL | ED50 (Mus musculus [10]): 49 mg/kg; ED50 (Mus musculus [14]): 32 mg/kg |
| C[C@H](N)C(=O)N[C@@H]1CCN(c2c(F)c(N)c3c(=O)c(C(=O)O)cn(C4CC4)c3c2F)C1.Cl.O | 0.4 µg/mL | 0.2 µg/mL | 0.025 µg/mL | 0.4 µg/mL | 0.4 µg/mL | 3.1 µg/mL | 0.2 µg/mL | 1.6 µg/mL | 0.8 µg/mL | 0.8 µg/mL | 2.2 mg/kg | 5 µg/mL | 21 mg/mL | 18 mg/kg | 7.7 mg/kg | 3.2 mg/mL | 0.5 mg/kg | 0.04 mg/mL | 71 mg/mL | ED50 (Mus musculus [10]): 20 mg/kg; ED50 (Mus musculus [14]): 6.3 mg/kg |
| Cl.Nc1c(F)c(N2CC[C@H](N)C2)c(F)c2c1c(=O)c(C(=O)O)cn2C1CC1.O | 0.006 µg/mL | 0.006 µg/mL | 0.003 µg/mL | 0.003 µg/mL | 0.025 µg/mL | 0.025 µg/mL | 0.013 µg/mL | 0.025 µg/mL | 0.003 µg/mL | 0.013 µg/mL | 1.2 mg/kg | 0.1 µg/mL | 2.5 mg/mL | 10 mg/kg | 6 mg/kg | 0.25 mg/mL | 0.4 mg/kg | 0.05 mg/mL | 2.3 mg/mL | ED50 (Mus musculus [10]): 18 mg/kg; ED50 (Mus musculus [14]): 5.5 mg/kg |
| C[C@H](N)C(=O)N[C@@H]1CCN(c2c(F)cc3c(=O)c(C(=O)O)cn(C4CC4)c3c2F)C1.Cl.O | 0.8 µg/mL | 0.4 µg/mL | 0.2 µg/mL | 0.4 µg/mL | 0.8 µg/mL | 3.1 µg/mL | 0.4 µg/mL | 0.8 µg/mL | 0.2 µg/mL | 0.8 µg/mL | 1 mg/kg | 2.5 µg/mL | 29 mg/mL | 25 mg/kg | 19 mg/kg | 6 mg/mL | 0.6 mg/kg | 0.07 mg/mL | 30 mg/mL |  |
| Cl.N[C@@H](Cc1ccccc1)C(=O)NC1CCN(c2cc3c(cc2F)c(=O)c(C(=O)O)cn3C2CC2)C1.O (stereo not given in full) | 0.8 µg/mL | 0.4 µg/mL | 0.2 µg/mL | 0.8 µg/mL | 0.4 µg/mL | 6.3 µg/mL | 0.4 µg/mL | 3.1 µg/mL | 0.8 µg/mL | 3.1 µg/mL | 5 mg/kg | 25 µg/mL | 44 mg/mL | > 50 mg/kg | 5 mg/kg | 9.2 mg/mL | 1 mg/kg | 0.3 mg/mL | 66 mg/mL |  |
| Cl.N[C@@H](Cc1ccccc1)C(=O)NC1CCN(c2c(F)cc3c(=O)c(C(=O)O)cn(C4CC4)c3c2F)C1.O (stereo not given in full) | 3.1 µg/mL | > 25 µg/mL | 1.6 µg/mL | 0.8 µg/mL | 25 µg/mL | 25 µg/mL | > 25 µg/mL | 3.1 µg/mL | 1.6 µg/mL | 1.6 µg/mL | 5 mg/kg | 7.5 µg/mL | 31 mg/mL |  |  | 7.2 mg/mL | 1 mg/kg |  | 21 mg/mL |  |
| Cl.NCCCC[C@H](N)C(=O)NC1CCN(c2cc3c(cc2F)c(=O)c(C(=O)O)cn3C2CC2)C1.O (stereo not given in full) | 25 µg/mL | 25 µg/mL | 3.1 µg/mL | 12.5 µg/mL | > 25 µg/mL | 25 µg/mL | 12.5 µg/mL | 25 µg/mL | 12.5 µg/mL | 12.5 µg/mL | 10 mg/kg |  | 93 mg/mL | > 100 mg/kg | 12 mg/kg | 69 mg/mL | 1 mg/kg | 0.11 mg/mL | > 100 mg/mL |  |
| Cl.NCC(=O)NC1CCN(c2cc3c(cc2F)c(=O)c(C(=O)O)cn3C2CC2)C1.O (stereo not given) | 3.1 µg/mL | 0.4 µg/mL | 0.4 µg/mL | 0.4 µg/mL | 1.6 µg/mL | 1.6 µg/mL | 0.1 µg/mL | 1.6 µg/mL | 0.4 µg/mL | 0.8 µg/mL | 6.3 mg/kg | 2.5 µg/mL | > 100 mg/mL | > 100 mg/kg | 18 mg/kg | > 100 mg/mL | 1.1 mg/kg | 0.22 mg/mL | > 100 mg/mL |  |
| C[C@@H](N)C(=O)NC1CCN(c2c(F)cc3c(=O)c(C(=O)O)cn(C4CC4)c3c2F)C1.Cl.O (stereo not given in full) | 0.05 µg/mL | 0.013 µg/mL | 0.006 µg/mL | 0.2 µg/mL | 0.025 µg/mL | 1.6 µg/mL | 0.006 µg/mL | 0.8 µg/mL | 0.4 µg/mL | 0.4 µg/mL | 31 mg/kg | 2.5 µg/mL | 42 mg/mL | > 100 mg/kg | 1 mg/kg | 3.6 mg/mL | 2 mg/kg |  | 19.4 mg/mL |  |
| Cl.NCC(=O)NC1CCN(c2c(F)cc3c(=O)c(C(=O)O)cn(C4CC4)c3c2F)C1.O (stereo not given) | 0.4 µg/mL | 0.4 µg/mL | 0.1 µg/mL | 0.2 µg/mL | 0.4 µg/mL | 1.6 µg/mL | 0.2 µg/mL | 0.4 µg/mL | 0.2 µg/mL | 0.4 µg/mL | 1 mg/kg | 5 µg/mL | 33 mg/mL | 29 mg/kg | 16 mg/kg | 4.6 mg/mL | 0.4 mg/kg |  | 20 mg/mL |  |
| Cl.N[C@@H]1CCN(c2c(F)cc3c(=O)c(C(=O)O)cn(C4CC4)c3c2F)C1.O | 0.05 µg/mL | 0.025 µg/mL | 0.006 µg/mL | 0.013 µg/mL | 0.05 µg/mL | 0.1 µg/mL | 0.05 µg/mL | 0.025 µg/mL | 0.006 µg/mL | 0.013 µg/mL | 0.9 mg/kg | 0.5 µg/mL | 11 mg/mL | 14 mg/kg | 9 mg/kg |  | 0.2 mg/kg |  |  |  |
| Cl.NCC(=O)NC1CCN(c2nc3c(cc2F)c(=O)c(C(=O)O)cn3C2CC2)C1.O (stereo not given) | 1.6 µg/mL | 0.8 µg/mL | 0.4 µg/mL | 0.2 µg/mL | 0.8 µg/mL | 3.1 µg/mL | 0.1 µg/mL | 0.8 µg/mL | 0.4 µg/mL | 0.4 µg/mL |  | 2.5 µg/mL | > 200 mg/mL | 37 mg/kg | 10 mg/kg | 67 mg/mL |  |  | > 200 mg/mL |  |
| C[C@@H](N)C(=O)NC1CCN(c2cc3c(cc2F)c(=O)c(C(=O)O)cn3C2CC2)C1.Cl.O (stereo not given in full) | 0.4 µg/mL | 0.025 µg/mL | 0.05 µg/mL | 0.8 µg/mL | 0.2 µg/mL | 1.6 µg/mL | 0.013 µg/mL | 1.6 µg/mL | 0.8 µg/mL | 0.8 µg/mL | > 100 mg/kg | 1 µg/mL | > 100 mg/mL | > 100 mg/kg | 3.1 mg/kg | > 100 mg/mL | 4.1 mg/kg | 0.24 mg/mL | > 100 mg/mL |  |
| C[C@H](N)C(=O)N[C@H]1CCN(c2c(F)cc3c(=O)c(C(=O)O)cn(C4CC4)c3c2F)C1.Cl.O | 0.1 µg/mL | 0.1 µg/mL | 0.025 µg/mL | 0.1 µg/mL | 0.1 µg/mL | 0.1 µg/mL | 0.1 µg/mL | 0.2 µg/mL | 0.1 µg/mL | 0.2 µg/mL | 1 mg/kg | 2.5 µg/mL | 33 mg/mL | 25 mg/kg | 9 mg/kg | 5.4 mg/mL | 0.4 mg/kg | 0.07 mg/mL | 19 mg/mL |  |
